# Laboratory results as given in ChEMBL document CHEMBL1158614, “Synthesis and biological evaluation of azobicyclo[3.3.0] octane derivatives as dipeptidyl peptidase 4 inhibitors for the treatment of type 2 diabetes” (Bioorg Med Chem Lett, 2010).
# Legend:
# [1] = system: Mus musculus; assay: Antidiabetic activity in ICR mouse assessed as reduction in glucose AUC (0 to 120) at 1 mg/kg, po pretreated 30 mins before glucose challenge measured after 120 mins by oral glucose tolerance test relative to control; assay type: functional, organism-based; design: dose 1 mg/kg
# Summary of the method: (§1)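 Lean ICR mice were dosed orally at 1, 3 or 10 mg/kg 0.5 h before an oral glucose challenge. Blood glucose was followed over 0–120 min, and glucose AUC0–120 min was expressed as percent change versus vehicle control. Data are mean ± SEM, n = 5 per group; P versus control.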
# [2] = system: Mus musculus; assay: Antidiabetic activity in ICR mouse assessed as reduction in glucose AUC (0 to 120) at 3 mg/kg, po pretreated 30 mins before glucose challenge measured after 120 mins by oral glucose tolerance test relative to control; assay type: functional, organism-based; design: dose 3 mg/kg; summary of the method: as §1
# [3] = system: Mus musculus; assay: Antidiabetic activity in ICR mouse assessed as reduction in glucose AUC (0 to 120) at 10 mg/kg, po pretreated 30 mins before glucose challenge measured after 120 mins by oral glucose tolerance test relative to control; assay type: functional, organism-based; design: dose 10 mg/kg; summary of the method: as §1
# [4] = Cmax in Sprague-Dawley rat at 3 mg/kg, po; assay type: ADME, organism-based; design: dose 3 mg/kg, route oral; conditions: in vivo
# Summary of the method: (§2)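 Single oral dose of 3.0 mg/kg given to Sprague-Dawley rats, n = 6. Plasma concentration–time profiles gave apparent total plasma clearance (CL_z/F), half-life, AUC0–t and peak plasma concentration (Cmax).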
# [5] = system: Cynomolgus monkey; assay: animal or person; conditions: Macaca fascicularis, po, 9 h, read-out: Inhibition
# [6] = Half life in Sprague-Dawley rat at 3 mg/kg, po; assay type: ADME, organism-based; design: dose 3 mg/kg, route oral; conditions: in vivo; summary of the method: as §2
# [7] = (§3) AUC (0 to t) in Sprague-Dawley rat at 3 mg/kg, po; assay type: ADME, organism-based, Plasma; design: dose 3 mg/kg, route oral; conditions: Sprague-Dawley, plasma; summary of the method: as §2
# [8] = system: Cynomolgus monkey; assay: animal or person; conditions: Macaca fascicularis, po, 12 h, read-out: Inhibition
# [9] = (§4) Apparent total oral clearance in Sprague-Dawley rat at 3 mg/kg, po; assay type: ADME, organism-based; design: dose 3 mg/kg, route oral; conditions: Sprague-Dawley, in vivo; summary of the method: as §2
# [10] = target: Dipeptidyl peptidase 4 (Homo sapiens, UniProt P27487)
# Dipeptidyl peptidase 4, sequence (P27487 whole entry): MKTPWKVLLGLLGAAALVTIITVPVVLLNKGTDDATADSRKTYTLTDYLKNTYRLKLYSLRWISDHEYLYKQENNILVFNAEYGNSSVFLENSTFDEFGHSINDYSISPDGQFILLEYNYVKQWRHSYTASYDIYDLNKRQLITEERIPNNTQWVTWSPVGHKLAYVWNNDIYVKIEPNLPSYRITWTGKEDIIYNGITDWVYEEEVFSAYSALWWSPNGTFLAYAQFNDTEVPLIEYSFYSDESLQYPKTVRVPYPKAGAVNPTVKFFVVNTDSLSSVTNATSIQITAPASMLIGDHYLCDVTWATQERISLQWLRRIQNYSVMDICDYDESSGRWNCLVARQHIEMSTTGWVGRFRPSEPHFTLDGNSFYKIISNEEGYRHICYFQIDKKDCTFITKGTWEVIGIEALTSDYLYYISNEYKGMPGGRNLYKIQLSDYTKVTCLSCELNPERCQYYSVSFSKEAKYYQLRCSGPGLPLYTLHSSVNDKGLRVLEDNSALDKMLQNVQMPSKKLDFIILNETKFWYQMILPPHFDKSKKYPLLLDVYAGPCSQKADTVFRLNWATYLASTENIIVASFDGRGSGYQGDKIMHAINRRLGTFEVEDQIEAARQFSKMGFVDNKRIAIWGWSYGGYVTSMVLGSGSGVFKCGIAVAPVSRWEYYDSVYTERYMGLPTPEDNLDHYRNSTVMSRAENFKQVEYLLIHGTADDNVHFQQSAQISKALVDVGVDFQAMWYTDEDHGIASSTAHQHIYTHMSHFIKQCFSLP
# [11] = system: Cynomolgus monkey; assay: animal or person; conditions: Macaca fascicularis, po, 5 h, read-out: Inhibition
# [12] = system: Rattus norvegicus; assay: as §3; assay type: ADME, organism-based, Plasma; design: dose 3 mg/kg, route oral; conditions: in vivo; summary of the method: as §2
# [13] = system: Rattus norvegicus; assay: as §4; assay type: ADME, organism-based; design: dose 3 mg/kg, route oral; conditions: in vivo; summary of the method: as §2
smiles,measurement,setting,value
N#C[C@@H]1CCCN1C(=O)CNC12CC3CC(CC(O)(C3)C1)C2,AUC,[1],35.8%
same,AUC,[2],41.7%
same,AUC,[3],51.4%
CN(C)C(=O)N1C[C@@H]2C[C@@](C)(NCC(=O)N3CCC[C@H]3C#N)C[C@@H]2C1,Cmax,[4],146 ng/mL
same,inhibition in vivo at 20 mg/kg,[5],> 75%
same,half-life,[6],54 min
same,AUC(0-t),[7],120 ng·h/mL
same,inhibition in vivo at 20 mg/kg,[8],51%
same,CL/F,[9],564 mL/min/kg
COC(=O)N1C[C@H]2C[C@@H](NCC(=O)N3CCC[C@H]3C#N)C[C@H]2C1,IC50,[10],24 nM
N#C[C@@H]1CCCN1C(=O)CN[C@@H]1C[C@@H]2CN(C(=O)N3CCOCC3)C[C@@H]2C1,IC50,[10],50 nM
CC(C)NC(=O)N1C[C@H]2C[C@@H](NCC(=O)N3CCC[C@H]3C#N)C[C@H]2C1,IC50,[10],120 nM
N#C[C@@H]1CCCN1C(=O)CN[C@@H]1C[C@@H]2CN(C(=O)N3CCCCC3)C[C@@H]2C1,IC50,[10],69 nM
CN(C)C(=O)N1C[C@@H]2C[C@](C)(NCC(=O)N3CCC[C@H]3C#N)C[C@@H]2C1,Cmax,[4],165 ng/mL
same,inhibition in vivo at 20 mg/kg,[11],> 75%
same,half-life,[6],195 min
same,AUC,[12],266.3 ng·h/mL
same,inhibition in vivo at 20 mg/kg,[8],38%
same,CL,[13],847.8 mL/min/kg
N#C[C@@H]1CCCN1C(=O)CN[C@@H]1C[C@@H]2CN(C(=O)CO)C[C@@H]2C1,IC50,[10],14 nM
CN(C)C(=O)N1C[C@H]2C[C@@H](NCC(=O)N3CCC[C@H]3C#N)C[C@H]2C1,Cmax,[4],39.4 ng/mL
same,AUC,[1],39.7%
same,inhibition in vivo at 20 mg/kg,[11],> 75%
same,half-life,[6],56.4 min
same,AUC(0-t),[7],68.7 ng·h/mL
same,AUC,[2],42%
same,AUC,[3],45%
same,CL/F,[9],190 mL/min/kg
N#C[C@@H]1CCCN1C(=O)CN[C@@H]1C[C@@H]2CN(C(=O)N3CCCC3)C[C@@H]2C1,IC50,[10],39 nM
